In test [1] the test system is CCRF-CEM. The test is described as follows: Inhibitory activity was tested against CEM cells. In kind it is functional, cell-based. The note with it: Homo sapiens.
The test system of test [2] is CCRF-CEM. As to the kind of experiment: Average potency against CEM cells. In kind it is functional, Homo sapiens.
Test [3] relates to Tumor Cell line. As to the kind of experiment: Tested against human tumor cell lines, mean graph mid point values(MG MID) are determined. The format is functional. An outline of the steps: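 Panel of about 55 human tumor cell lines from nine cancer types: leukemia, melanoma, non-small-cell lung, colon, CNS, ovarian, renal, prostate and breast. Compounds were tested from 10⁻⁴ to 10⁻⁸ M, and the 50% growth-inhibitory concentration was found for each line.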

Test [4] deals with L1210. The test is described as follows: Average potency against L1210 cells. The format is functional, Mus musculus.
Test [5] concerns MOLT-4. The test is described as follows: Average potency against Molt4/C8cells. The format is functional, Homo sapiens.
For test [6], the system named is MOLT-4. As to the kind of experiment: Inhibitory activity was tested against Molt4/C8 cells. The format is functional, cell-based. The note with it: Homo sapiens.
In test [7] the test system is P388. The test is described as follows: Average potency against P388 cells. The format is functional, Mus musculus.
Test [8] concerns P388. As to the kind of experiment: Inhibitory activity was tested against P388 cells. In kind it is functional, cell-based. The note with it: Mus musculus.
The test system of test [9] is L1210. The test is described as follows: Inhibitory activity was tested against L1210 cells. The format is functional, cell-based. The note with it: Mus musculus.
Test [10] has as its system Jurkat. As to the kind of experiment: (§1) IC80 concentrations of the compounds were used in determining the inhibition of RNA synthesis using Jurkat T cells. In kind it is functional, Homo sapiens.
In test [11] the test system is Jurkat. The test is described as follows: (§2) IC80 concentrations of the compounds were used in determining the inhibition of protein synthesis using Jurkat T cells. In kind it is functional, Homo sapiens.
For test [12], the system named is Jurkat. As to the kind of experiment: (§3) Inhibitory concentration against Human Jurkat T cells. In kind it is functional, cell-based.
Test [13] relates to Jurkat. The test is described as §3. The format is functional.
Test [14] concerns Tumor Cell line. The description is as §3. The format is functional, cell-based. A digest of the protocol:
(§4)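 Human Jurkat T cells were exposed to compounds for 48 h. Viability was scored by nigrosin dye exclusion in place of trypan blue. IC50 and IC80 were derived from these counts.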

Test [15] concerns Tumor Cell line. The description is as §3. In kind it is functional. A digest of the protocol:
as §4

Test [16] relates to Tumor Cell line. Described as §1. The format is functional, Homo sapiens.
Test [17] concerns Tumor Cell line. The description is as §2. In kind it is functional, Homo sapiens.

Molecules are shown by their SMILES. Starred links: 1 amine or outer side, 2 acyl side, 3 side chain; linkers in the order of their positions; H or OH if unused. Positions of bridges follow the written chain, without caps; N, C: chain ends. Non-standard residues stand in square brackets, D forms with d. Residues, ends and D or L forms follow the SMILES beside them. Chains are numbered I, II in the order given. Actinocin(1to9) = Cc1c2oc3c(C)ccc(C(=O)[*:2])c3nc-2c(C(=O)[*:1])c(N)c1=O; NMeV = CN[C@H](C(=O)O)C(C)C; Sar = CNCC(=O)O

On to `O=C1CCCCC/C1=C\c1cccc(F)c1`, for which the IC50 in the test with CCRF-CEM [1] was 224 µM; in the test with MOLT-4 [6] it was 482 µM; in the test on P388 [8], more than 50 µM; in the test with L1210 [9], 382 µM. The AP came to 136 µM in the test with CCRF-CEM [2], 227 µM with L1210 [4], 186 µM in the test with MOLT-4 [5] and 34.5 µM in the test on P388 [7]. The “MG MID” value with Tumor Cell line [3] was determined as 67.6 µM.
`O=C1/C(=C/c2cccc([N+](=O)[O-])c2)CCCc2ccccc21`: the 50% inhibitory concentration (IC50) came to 7.72 µM in the test on CCRF-CEM [1], 8.82 µM in the test with MOLT-4 [6], 15.8 µM in the test with P388 [8] and 48.8 µM with L1210 [9]. In addition, the AP with CCRF-CEM [2] came out at 47 µM; in the test with L1210 [4], 85.2 µM; in the test on MOLT-4 [5] it was 66 µM; with P388 [7], 11.2 µM. For the same compound, in the test on Tumor Cell line [3], the “MG MID” value worked out at 10.2 µM.
Take `Cc1ccc(/C=C2\CCCc3ccccc3C2=O)cc1`: the IC50 with CCRF-CEM [1] was determined as 11.4 µM; in the test on Jurkat [12] it was 14.6 µM; with MOLT-4 [6], 21.3 µM; in the test on P388 [8], 11.8 µM; in the test on L1210 [9], 25 µM. The AP in the test with CCRF-CEM [2] worked out at 47 µM; with L1210 [4], 85.2 µM; in the test with MOLT-4 [5] it was 66 µM; in the test with P388 [7] it was 11.2 µM. The Inhibition in the test on Jurkat [10] was found to be 84.2%; with Jurkat [11], 46.3%. Also, the “MG MID” value in the test on Tumor Cell line [3] was found to be 11.2 µM. For the same compound, the 80% effect level in the test with Jurkat [13] (IC80) was put at 23.3 µM.
As for `COc1ccc(/C=C2\CCCc3ccccc3C2=O)cc1`, the IC50 in the test with CCRF-CEM [1] was found to be 0.35 µM; in the test on Tumor Cell line [14], 3.5 µM; in the test with MOLT-4 [6], 0.47 µM; in the test on P388 [8], 1.6 µM; in the test on L1210 [9], 0.34 µM. For the same compound, the AP in the test on CCRF-CEM [2] was determined as 47 µM; in the test with L1210 [4], 85.2 µM; with MOLT-4 [5], 66 µM; in the test with P388 [7], 11.2 µM. In the test with Tumor Cell line [15], the 80% effect level (IC80) was put at 5.6 µM. The results for the Inhibition in the test on Tumor Cell line [16] and in the test with Tumor Cell line [17] were 92.3% and 19.5%, respectively. Further, in the test with Tumor Cell line [3], the “MG MID” value came to 0.269 µM.
As to `O=C1/C(=C/c2cccc(Cl)c2)CCCc2ccccc21`, the IC50 with CCRF-CEM [1] was determined as 9.44 µM; in the test on MOLT-4 [6] it was 23.8 µM; with P388 [8] it was 8.2 µM; in the test on L1210 [9] it was 52.3 µM. Also, the AP in the test on CCRF-CEM [2] is 47 µM; in the test on L1210 [4], 85.2 µM; in the test with MOLT-4 [5], 66 µM; with P388 [7], 11.2 µM. The “MG MID” value in the test with Tumor Cell line [3] was 16.6 µM.
With `N[C@@H](Cc1ccc(N(CCCl)CCCl)cc1)C(=O)O`, the Inhibition in the test with Jurkat [10] was 85.1%; in the test on Jurkat [11], 30.5%. In addition, the “MG MID” value with Tumor Cell line [3] amounted to 25.7 µM. In the test with Jurkat [12], the IC50 stood at 2.2 µM. In the test with Jurkat [13], the IC80 worked out at 3.52 µM.
For `C[C@@H]1C[C@@H]([C@H](O)CC2CC(=O)NC(=O)C2)C(=O)[C@@H](C)C1` [CYCLOHEXIMIDE], the Inhibition stood at 93.3% with Jurkat [10] and 71.9% in the test on Jurkat [11]. The IC50 in the test on Jurkat [12] was 0.93 µM. The same compound gave an IC80 in the test with Jurkat [13] of 1.54 µM.
For `Cc1c2oc3c(C)ccc(C(=O)N[C@@H]4C(=O)N[C@H](C(C)C)C(=O)N5CCC[C@H]5C(=O)N(C)CC(=O)N(C)[C@@H](C(C)C)C(=O)O[C@@H]4C)c3nc-2c(C(=O)N[C@@H]2C(=O)N[C@H](C(C)C)C(=O)N3CCC[C@H]3C(=O)N(C)CC(=O)N(C)[C@@H](C(C)C)C(=O)O[C@@H]2C)c(N)c1=O` [DACTINOMYCIN] (I: T[dV]P[Sar][NMeV] / II: T[dV]P[Sar][NMeV]; ester I:1-I:C, II:1-II:C; linker I:N-II:N via Actinocin(1to9)) the same measures were 63.2%, 51.8%, 0.0045 µM and 0.0072 µM.

The IC50 is the point on the concentration scale where inhibition reaches its midpoint. Low values mean greater potency, high ones weaker potency. Broadly, the Inhibition is the relative decrease from the control value, in per cent. Broadly, the IC80 is the point of the concentration-response curve where the effect stands at 80%. A low value points to an effect from little substance.

(Values after ChEMBL document CHEMBL1132632, “Conformational and quantitative structure-activity relationship study of cytotoxic 2-arylidenebenzocycloalkanones” (J Med Chem, 1999).)
